{"source": "ChEMBL document CHEMBL4665889", "about": "“Design, Synthesis, and Pharmacological Characterization of a Neutral, Non-Prodrug Thrombin Inhibitor with Good Oral Pharmacokinetics” (J Med Chem, 2020)", "key": {"[1]": {"assay": "Clearance in Wistar rat hepatocytes at 1 uM incubated up to 90 mins by LC-MS/MS analysis", "type": "ADME, cell-based, Hepatocyte", "conditions": "Wistar", "procedure,_shortened": "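Fresh male Wistar rat hepatocytes, 1 × 10⁶ viable cells/mL, in Williams' medium E at 37 °C, pH 7.4, with 1 μM substrate and <1% acetonitrile. Samples at 2–90 min quenched in acetonitrile and analysed by LC-MS/MS.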"}, "[2]": {"molecular_target": "T1, Nuclear receptor subfamily 1 group I member 2 (Homo sapiens, UniProt O75469)", "T1 sequence (O75469 whole entry)": "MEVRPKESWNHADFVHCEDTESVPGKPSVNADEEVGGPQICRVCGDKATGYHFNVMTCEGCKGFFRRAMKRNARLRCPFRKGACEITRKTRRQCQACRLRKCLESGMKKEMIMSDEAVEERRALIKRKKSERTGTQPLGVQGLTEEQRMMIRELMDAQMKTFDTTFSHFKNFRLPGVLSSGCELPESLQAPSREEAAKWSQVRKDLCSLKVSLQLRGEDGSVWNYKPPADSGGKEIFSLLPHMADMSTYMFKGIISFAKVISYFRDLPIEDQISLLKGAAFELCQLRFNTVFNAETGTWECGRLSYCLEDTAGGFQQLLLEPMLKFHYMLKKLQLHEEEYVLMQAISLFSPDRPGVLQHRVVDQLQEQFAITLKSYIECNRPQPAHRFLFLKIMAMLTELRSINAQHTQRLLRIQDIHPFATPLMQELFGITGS", "assay": "Activation of human PXR expressed in human HepG2 cells", "type": "ADME, cell-based", "procedure,_shortened": "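HepG2 cells transiently co-transfected with human PXR and a luciferase reporter under the human CYP3A4 promoter, 48 h before readout. 24 h after seeding, 1:3 serial dilutions (2 nM to 50 μM, 0.5% DMSO) added. Luminescence normalized to rifampicin (100%) and DMSO (0%). MEC is the lowest concentration raising signal above 4-fold SD of DMSO background.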"}, "Plasma [3]": {"tested_on": "Plasma", "assay": "Anticoagulation activity in human plasma assessed as drug level causing doubling of prothrombin time incubated for 3 mins", "type": "functional", "conditions": "0.05 h", "procedure,_shortened": "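Citrated human plasma (0.11 M citrate 1:9, spun ~4000g 15 min) incubated with compound at 37 °C for 3 min. Clotting started with thromboplastin and time to coagulation recorded. Value is the concentration doubling clotting time (PT or aPTT).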"}, "[4]": {"assay": "Half life in Wistar Hannover rat at 0.3 to 0.5 mg/kg, iv by LC-MS/MS analysis", "type": "ADME, organism-based", "conditions": "in vivo, dose 0.3-0.5 mg/kg, time <=24 hrs", "procedure,_shortened": "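Male Wistar Hannover rats, catheterized under isoflurane; one day later iv injection into lateral tail vein at 0.3 to 0.5 mg/kg in plasma containing 2% DMSO. Blood sampled via catheter from 0.033 to 24 h. Plasma precipitated with acetonitrile, analysed by LC-MS/MS (10 mM ammonium acetate pH 3.0/acetonitrile gradient). PK parameters calculated from plasma concentrations.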"}, "[5]": {"assay": "Oral bioavailability in Wistar Hannover rat at 1 mg/kg by LC-MS/MS analysis", "type": "ADME, organism-based", "conditions": "in vivo, time <=24 hrs", "procedure,_shortened": "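Catheterized male Wistar Hannover rats dosed by gavage at 1 mg/kg in 10% ethanol/40% PEG/50% water. Blood taken via catheter at 0.083 to 24 h. Plasma precipitated with acetonitrile and analysed by LC-MS/MS. Bioavailability derived against iv dosing at 0.3 to 0.5 mg/kg.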"}, "[6]": {"molecular_target": "Tissue-type plasminogen activator (Homo sapiens) (UniProt P00750)", "sequence (P00750 36-562 limits assumed)": "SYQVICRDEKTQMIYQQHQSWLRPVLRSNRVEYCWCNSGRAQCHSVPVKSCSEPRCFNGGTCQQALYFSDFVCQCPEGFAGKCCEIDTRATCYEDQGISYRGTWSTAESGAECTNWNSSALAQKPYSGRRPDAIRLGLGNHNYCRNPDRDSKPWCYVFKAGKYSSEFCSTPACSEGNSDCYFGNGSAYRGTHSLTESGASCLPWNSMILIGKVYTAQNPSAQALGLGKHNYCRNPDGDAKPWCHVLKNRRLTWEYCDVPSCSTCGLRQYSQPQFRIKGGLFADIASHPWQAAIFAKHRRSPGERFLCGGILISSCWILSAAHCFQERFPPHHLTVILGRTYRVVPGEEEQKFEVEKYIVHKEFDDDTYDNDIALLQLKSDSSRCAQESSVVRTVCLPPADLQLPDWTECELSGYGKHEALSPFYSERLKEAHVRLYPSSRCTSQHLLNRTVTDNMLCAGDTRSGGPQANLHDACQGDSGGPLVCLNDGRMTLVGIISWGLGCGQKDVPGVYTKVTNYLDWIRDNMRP", "assay": "Inhibition of purified human plasma tPA up to 20 uM using CH3SO2-DPhe-Gly-Arg-AMC substrate incubated for 30 mins by fluorescence based assay", "conditions": "dose microM <=20, time 30.0 min", "procedure,_shortened": "(§1)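 Final levels: thrombin 0.02 nM; FXa 1.3 nM; FXIa 0.15 nM; plasmin 1.2 nM (substrate 50 μM); tPA 2 nM; kallikrein 0.2 nM; trypsin 0.1 nM; other AMC substrates 5 μM. FVIIa 0.5 pM coupled with tissue factor, factor X 12 nM, FXa substrate 50 μM.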"}, "[7]": {"molecular_target": "T2, Coagulation factor VII (Homo sapiens) (UniProt P08709)", "T2 sequence (whole entry)": "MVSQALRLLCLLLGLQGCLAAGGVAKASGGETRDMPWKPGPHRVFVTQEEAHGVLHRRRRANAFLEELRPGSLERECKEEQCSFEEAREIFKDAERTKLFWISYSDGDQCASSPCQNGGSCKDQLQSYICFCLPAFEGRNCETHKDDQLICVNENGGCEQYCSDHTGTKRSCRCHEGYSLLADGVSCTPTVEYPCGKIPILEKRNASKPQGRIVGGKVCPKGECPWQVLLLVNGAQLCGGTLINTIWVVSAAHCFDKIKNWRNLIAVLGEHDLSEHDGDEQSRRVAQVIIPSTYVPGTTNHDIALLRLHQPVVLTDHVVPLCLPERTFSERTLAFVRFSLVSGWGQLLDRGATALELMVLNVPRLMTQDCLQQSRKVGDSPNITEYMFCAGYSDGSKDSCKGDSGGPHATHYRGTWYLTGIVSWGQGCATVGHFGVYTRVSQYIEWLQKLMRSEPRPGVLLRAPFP", "assay": "Inhibition of purified human plasma factor-7a up to 20 uM incubated for 30 mins by fluorescence based based coupled protease reaction assay", "conditions": "dose microM <=20, time 30.0 min", "procedure,_shortened": "as §1"}, "[8]": {"molecular_target": "Coagulation factor XI (Homo sapiens) (UniProt P03951)", "sequence (P03951 19-387 limits assumed)": "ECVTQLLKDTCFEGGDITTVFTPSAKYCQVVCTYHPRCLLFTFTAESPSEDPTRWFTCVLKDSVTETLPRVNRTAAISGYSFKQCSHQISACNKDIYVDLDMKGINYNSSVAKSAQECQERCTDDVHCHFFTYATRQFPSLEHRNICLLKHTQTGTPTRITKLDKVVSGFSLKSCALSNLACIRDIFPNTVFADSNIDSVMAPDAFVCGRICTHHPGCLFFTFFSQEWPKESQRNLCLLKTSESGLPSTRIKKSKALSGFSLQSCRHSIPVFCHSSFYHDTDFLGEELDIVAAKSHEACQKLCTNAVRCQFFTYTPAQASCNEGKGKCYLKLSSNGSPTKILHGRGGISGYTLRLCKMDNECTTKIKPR", "sequence (P03951 388-625 limits assumed)": "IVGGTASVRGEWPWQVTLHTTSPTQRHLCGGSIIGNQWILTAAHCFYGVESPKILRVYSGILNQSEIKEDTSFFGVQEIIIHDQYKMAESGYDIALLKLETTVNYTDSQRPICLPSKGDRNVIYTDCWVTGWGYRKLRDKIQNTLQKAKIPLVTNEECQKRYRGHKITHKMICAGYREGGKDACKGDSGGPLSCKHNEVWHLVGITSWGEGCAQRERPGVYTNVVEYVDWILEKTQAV", "assay": "Inhibition of purified human plasma factor-11a up to 20 uM using Boc-Glu(OBzl)-Ala-Arg-AMC substrate incubated for 30 mins by fluorescence based assay", "conditions": "dose microM <=20, time 30.0 min", "procedure,_shortened": "as §1"}, "[9]": {"molecular_target": "Plasma kallikrein (Homo sapiens) (UniProt P03952)", "sequence (P03952 20-390 limits assumed)": "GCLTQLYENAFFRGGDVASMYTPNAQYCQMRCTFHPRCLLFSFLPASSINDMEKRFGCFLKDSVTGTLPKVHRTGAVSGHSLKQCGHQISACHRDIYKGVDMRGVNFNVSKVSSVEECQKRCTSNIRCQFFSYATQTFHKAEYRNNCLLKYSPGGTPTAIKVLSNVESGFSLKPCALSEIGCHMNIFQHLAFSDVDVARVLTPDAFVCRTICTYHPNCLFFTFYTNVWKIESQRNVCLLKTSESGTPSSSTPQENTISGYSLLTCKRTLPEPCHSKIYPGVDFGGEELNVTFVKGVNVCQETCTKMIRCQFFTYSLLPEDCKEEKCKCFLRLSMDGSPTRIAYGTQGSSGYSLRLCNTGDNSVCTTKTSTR", "sequence (P03952 391-638 limits assumed)": "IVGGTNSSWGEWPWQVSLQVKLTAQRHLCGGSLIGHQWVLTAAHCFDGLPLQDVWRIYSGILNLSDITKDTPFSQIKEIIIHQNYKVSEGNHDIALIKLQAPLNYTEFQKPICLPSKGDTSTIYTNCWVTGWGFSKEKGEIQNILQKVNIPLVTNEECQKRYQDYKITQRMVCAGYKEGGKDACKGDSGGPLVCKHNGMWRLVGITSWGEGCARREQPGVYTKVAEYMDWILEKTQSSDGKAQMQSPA", "assay": "Inhibition of purified human plasma kallikrein up to 20 uM using H-Pro-Phe-Arg-AMC substrate incubated for 30 mins by fluorescence based assay", "conditions": "dose microM <=20, time 30.0 min", "procedure,_shortened": "as §1"}, "Plasma [10]": {"tested_on": "Plasma", "assay": "Anticoagulation activity in human plasma assessed as drug level causing doubling of APTT incubated for 3 mins", "type": "functional", "conditions": "0.05 h"}, "Rattus norvegicus [11]": {"tested_on": "Rattus norvegicus", "assay": "Antithrombotic activity in HsdCpd:WU rat model of arteriovenous shunt model assessed as reduction in thrombus weight at 0.6 to 6 mg/kg/hr, iv", "type": "functional, organism-based", "conditions": "dose mg/kg/hr 0.6-6", "procedure,_shortened": "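Fasting male HsdCpd:WU rats, 300−350 g, anesthetized with Inactin (150−180 mg/kg). Jugular vein and carotid artery linked by a 10 cm PE 60 shunt. Shunt opened 20 min after iv bolus for 15 min; thrombus on nylon thread weighed.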"}, "[12]": {"assay": "Toxicity in HsdCpd:WU rat model of arteriovenous shunt model assessed as prolongation of bleeding time at 0.6 to 6 mg/kg/hr, iv", "type": "organism-based", "conditions": "in vivo, dose 0.6-6 mg/kg/hr"}, "Rattus norvegicus [13]": {"tested_on": "Rattus norvegicus", "assay": "Antithrombotic activity in HsdCpd:WU rat thrombosis model with venous stasis assessed as reduction in thrombus weight at 1 to 10 mg/kg, po dosed 90 mins before thrombus induction measured after 15 mins", "type": "functional, organism-based", "conditions": "dose mg/kg 1-10, time 105.0 min", "procedure,_shortened": "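Anesthetized rats, n = 6−10 per dose group. Compound in PEG/water/glycerol or vehicle given by gavage 90 min before induction. Two loose sutures placed on vena cava below left renal vein; thromboplastin 0.5 mg/kg iv into femoral vein, sutures tied after 15 s. Segment removed 15 min later and thrombus weighed.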"}, "[14]": {"assay": "Tmax in orally dosed healthy human", "type": "ADME, organism-based", "conditions": "in vivo, po"}, "[15]": {"assay": "Terminal half-life in orally dosed healthy human", "type": "ADME, organism-based", "conditions": "in vivo, po, read-out: beta t1/2 (converted)"}}, "note": "Active and inactive are the calls of the source. The calls are words filed in the database; no cut-off is given here."}
{"smiles": "COc1cc(C(=O)N2C[C@H](C)OC[C@@H]2CCO)cc2nc(N[C@H](CF)c3cccc(Cl)c3)oc12", "values": [{"measurement": "CLhep predicted at 1 µM", "setting": "[1]", "value": 31.7, "unit": "mL/min/kg"}, {"measurement": "MEC", "setting": "[2]", "value": 1.9, "unit": "µM"}, {"measurement": "2PT", "setting": "Plasma [3]", "value": 1.1, "unit": "µM"}, {"measurement": "half-life", "setting": "[4]", "value": 1.4, "unit": "h"}, {"measurement": "bioavailability", "setting": "[5]", "value": 38, "unit": "%"}, {"measurement": "inhibition", "setting": "[6]", "value": "inactive"}, {"measurement": "inhibition", "setting": "[7]", "value": "inactive"}, {"measurement": "inhibition", "setting": "[8]", "value": "inactive"}, {"measurement": "inhibition", "setting": "[9]", "value": "inactive"}, {"measurement": "2aPTT", "setting": "Plasma [10]", "value": 0.7, "unit": "µM"}, {"measurement": "Activity", "setting": "Rattus norvegicus [11]", "value": "Dose-dependent effect"}, {"measurement": "fold change (FC)", "setting": "[12]", "value": "< 2"}, {"measurement": "Activity", "setting": "Rattus norvegicus [13]", "value": "Dose-dependent effect"}, {"measurement": "Tmax", "setting": "[14]", "value": 0.75, "unit": "h"}, {"measurement": "half-life", "setting": "[15]", "value": 9.5, "unit": "h"}]}
